Assay results from publication PMC2659327 (Nature chemical biology, 2009).
pEC50: −log10 of the molar value. Values joined by “and” are separate entries in the source; they are usually repeats but may differ in a detail not shown here. Identical values can stand only once.

Legend:
[1] = test system: inositol 1,4,5-trisphosphate-mediated Ca^2+ release; experiment: inositol 1,4,5-trisphosphate-mediated Ca2+ release in sea urchin egg homogenate; format: biochemical, Lytechinus pictus; conditions: read-out: EC50, Ca2+ release
Summary of the method: (§1)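 Lytechinus pictus egg homogenate with the Ca2+ dye fluo-3 and ATP. Second messenger added and Ca2+ release followed as fluo-3 fluorescence (RFU), in a plate reader (2-4 replicates) or a fluorimeter.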

[2] = test system: NAADP-mediated Ca^2+ release; experiment: NAADP-mediated Ca2+ release bioassay in sea urchin egg homogenate; format: biochemical, Lytechinus pictus; conditions: for Ca2+ release induced by the compound itself in the bioassay: compound at 125 μM
[3] = test system: glucose-induced Ca^2+ increases in mouse pancreatic islets; experiment: glucose-induced Ca2+ signaling in isolated pancreatic islets; format: cell-based; conditions: isolated mouse islet, glucose 10 mM, compound 100 μM
intact sea urchin eggs = experiment: NAADP-induced Ca2+ release in intact sea urchin eggs; format: cell-based; conditions: 100 μM compound in artificial seawater; NAADP microinjected
[4] = test system: mitochondrial metabolism (NAD(P)H); experiment: glucose-induced NAD; format: cell-based, mouse; conditions: 100 μM compound
Summary of the method: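 Islets of Langerhans were pre-incubated 60 min at 37°C in control medium containing 3 mM glucose. NAD(P)H autofluorescence was recorded at 360 nm excitation and >470 nm emission. Changes were expressed as percent of basal values within the same islet.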

[5] = test system: sea urchin egg binding protein (NAADP receptor); experiment: [32P]NAADP radioligand displacement binding assay, sea urchin egg homogenate; set-up: species or system Lytechinus pictus
[6] = test system: voltage-gated Ca^2+ channels; experiment: KCl depolarization-induced Ca2+ transient in islets; format: cell-based, mouse; conditions: 100 μM compound; glucose 10 mM, diazoxide 100 μM, KCl 45 mM
Summary of the method: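 Pancreatic beta cells loaded with fura-PE3 acetoxymethyl ester for Ca2+ imaging. Cells were held in glucose and diazoxide, then depolarized with KCl with or without test compound in the bath. Data given as mean ± standard error of the mean and compared by one-tailed t-tests.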

[7] = test system: mouse pancreatic beta cells; experiment: NAADP-mediated Ca2+ spiking in patch-clamped pancreatic beta cells; format: cell-based; conditions: pre-incubation with 125 μM in bathing solution; NAADP 50 nM via patch pipette
Summary of the method: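 Whole-cell patch clamp at room temperature. Borosilicate pipettes were 3–5 MΩ and the holding potential was −70 mV. Test compound was pre-incubated in the bath. Read-out was Ca2+-dependent current traces.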

[8] = solubility in 25% dimethylsulfoxide or 25% dimethylformamide; format: physicochemical
[9] = test system: cyclic ADP-ribose-mediated Ca^2+ release; experiment: cyclic ADP-ribose-mediated Ca2+ release in sea urchin egg homogenate; format: biochemical, Lytechinus pictus; conditions: read-out: EC50, Ca2+ release
Summary of the method: as §1

## FC(F)(F)c1cccc(N2CCN(Cn3nc(COc4ccccc4)n(-c4ccccc4)c3=S)CC2)c1 [Ned-16]
[2]
  Ca2+ release induced by the compound itself in the bioassay: induced irreversible Ca^2+ release

## COc1ccc(C2N[C@H](C(=O)O)Cc3c2[nH]c2ccccc32)cc1CN1CCN(c2ccccc2F)CC1 (stereo partly shown) [Ned-19]
[3]
  effect on glucose-induced Ca2+ signal: reduced the amplitude of the oscillations and reduced the elevated plateau to the nonstimulated level
Intact sea urchin eggs
  NAADP-induced Ca2+ increase in intact sea urchin eggs: failed to elicit a Ca^2+ increase
[4]
  glucose-induced increase in NADH and NADPH fluorescence: still occurred
[5]; Ned-19 10 μM, after 5 days of incubation
  dissociation from the NAADP receptor (recovery of [32P]NAADP binding): only about half the bound Ned-19 dissociates
[5]; commercial Ned-19
  Hill coefficient, [32P]NAADP binding competition: −2.3
[6]
  KCl depolarization-induced Ca2+ transient: unaltered
[7]
  NAADP-mediated Ca2+ spiking: blocked NAADP-mediated Ca^2+ spiking
[2]; commercial Ned-19
  Hill coefficient, inhibition of NAADP-mediated Ca2+ release: −0.6
[2]; constant presence of 125 μM compound (figure legend: 100 μM)
  effect on NAADP concentration-response curve: reduced the maximum release and shifted the EC50 to the right

## C=C1NN(c2nc(-c3cccc([N+](=O)[O-])c3)cs2)C(=O)/C1=N/Nc1ccc(Cl)cc1C(=O)c1ccccc1 [Nrd-7]
[8]
  solubility: sparingly soluble

## COc1ccc2[nH]c(C(=O)O)c(CCNC(=O)CO/N=C3/C=C[C@@]4(C)C(=C3)CC[C@@H]3[C@H]4CC[C@]4(C)[C@H]3CC[C@]4(C)O)c2c1 [Nrd-10]
[2]
  Ca2+ release induced by the compound itself in the bioassay: induced irreversible Ca^2+ release

## CCC(=O)N1N=C(c2ccc(C3=NN(C(=O)CC)[C@H](c4cccc(OC)c4OC)C3)cc2)C[C@H]1c1cccc(OC)c1OC [Nrd-11]
[8]
  solubility: sparingly soluble

## N=c1c2ncn3c2ncn1[C@@H]1O[C@H](COP(=O)(O)OP(=O)(O)OC[C@H]2O[C@@H]3[C@H](O)[C@@H]2O)[C@@H](O)[C@H]1O [cADPR, cyclic ADP-ribose]
[9]
  pEC50: 6.52

## nicotinic acid adenine dinucleotide phosphate [NAADP, reference compound]
[2]; read-out: EC50, Ca2+ release, sea urchin egg homogenate
  pEC50: 7.46 and 7.30 to 7.52
